Source: paper PMC6299426 (Theranostics, 2018)
Where two headings read alike, the source gives them in different places. Marks after values point to notes of the source that are not given here.

Tests used:
[1] = test system: D-amino acid oxidase (DAAO); assay: D-serine oxidation by pure DAAO in vitro; assay type: biochemical; conditions: 89 μM, 15 min at 37 °C; control 13%
[2] = test system: carboxylesterase of the gut microbiota; assay type: biochemical, SD rats; conditions: without inhibitor 100%
Outline: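 Carboxylesterase inhibitor BNPP (0.3, 0.9 or 3 mM) was added together with test compound (final 1 mg/mL) to pre-incubated pooled SD rat colon-content cultures. Incubation was anaerobic (N2) at 37 °C. Conversion was followed by C18 LC/MSn-IT-TOF.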

[3] = test system: reserpine-induced acute depression model mice; assay: Degree of ptosis in reserpine-induced acute depression model; assay type: in vivo, ICR mice; conditions: 7 days, 1 h after reserpine, scale 0-4, model 2.7
[4] = test system: reserpine-induced acute depression model mice; assay: Body temperature in reserpine-induced acute depression model; assay type: in vivo, ICR mice; conditions: 7 days, 4 h after reserpine, model 34.55±0.25
[5] = biological target: D-amino acid oxidase (DAAO) (Mus musculus, UniProt P18894); assay: DAAO activity in mouse brain homogenate; assay type: biochemical, ICR mice; conditions: 5 and 10 μg/mL, 30 min at 37 °C
Sequence of D-amino acid oxidase (DAAO) (Mus musculus, UniProt P18894) (P18894 whole entry): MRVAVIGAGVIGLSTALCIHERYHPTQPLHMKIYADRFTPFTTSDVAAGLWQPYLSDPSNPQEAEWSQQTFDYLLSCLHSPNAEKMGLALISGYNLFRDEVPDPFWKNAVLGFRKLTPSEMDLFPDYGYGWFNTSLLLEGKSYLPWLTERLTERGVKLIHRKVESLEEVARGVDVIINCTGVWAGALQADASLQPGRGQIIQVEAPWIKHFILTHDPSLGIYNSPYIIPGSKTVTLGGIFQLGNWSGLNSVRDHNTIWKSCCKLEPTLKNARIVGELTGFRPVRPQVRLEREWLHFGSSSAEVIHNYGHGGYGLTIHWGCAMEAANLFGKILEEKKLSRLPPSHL
Outline: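 Brains from ten ICR mice, killed by cervical dislocation, were rinsed in saline, blotted, weighed and homogenized in 2 volumes (v/w) saline. Test compounds at final 5 or 10 μg/mL were added and incubated 30 min at 37 °C. DAAO activity was measured by ELISA kit.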

[6] = test system: chronic stress-induced depression model rats; assay: Sugar preference test in chronic stress-induced depression model; assay type: in vivo, SD rats; conditions: 14 mg/kg orally, 14 days
Outline: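 SD rats were exposed to multiple alternating stressors for 8 weeks; there were 6 groups of 10, including an unstressed control. Treatment lasted 14 days, and PGF rats stayed on antibiotics throughout. Sugar preference was tested on days 0 and 14. Data are mean ± standard deviation, analysed by two-way ANOVA and t-test.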

[7] = test system: reserpine-induced acute depression model mice; assay: Tail suspension test in reserpine-induced acute depression model; assay type: in vivo, ICR mice; conditions: model group 140.6 ± 13.6 s
[8] = Identification of albiflorin metabolites in vivo; design: species or system ICR mice; conditions: after albiflorin administration
Outline: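 Fecal metabolites were profiled by LC/MSn-IT-TOF. Feces were extracted with methanol (1/10, g/mL) by ultrasound for 30 min and centrifuged 10 min at 21100 ×g; 20 μL of supernatant was injected. Separation used a C18 column (250 × 4.6 mm, 5 μm) with a water/0.5% formic acid–methanol gradient at 0.8 mL/min over 45 min. Brain was sampled 2 h after oral dosing at 14 mg/kg, with analytes quantified by HPLC-MS/MS.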

[9] = test system: reserpine-induced acute depression model mice; assay: Out-circle rate in reserpine-induced acute depression model; assay type: in vivo, ICR mice; conditions: 7 days, in 15 s, model 20.0

Compound: Cc1cc(C(=O)O)n[nH]1 [AS057278, reference compound]
- D-serine in DAAO system (%) [1]: 38%

Compound: O=[N+]([O-])c1ccc(OP(=O)(O)Oc2ccc([N+](=O)[O-])cc2)cc1 [BNPP, bis-p-nitrophenyl phosphate]
- Albiflorin conversion rate in presence of inhibitor ([2]; BNPP 0.3 mM): 82.7%
- Albiflorin conversion rate in presence of inhibitor ([2]; BNPP 0.9 mM): 51.5%
- Albiflorin conversion rate in presence of inhibitor ([2]; BNPP 3 mM): 11.3%

Compound: O=C(O)c1ccccc1 [benzoic acid, Benzoic acid]
- Mean score of ptosis ([3]; 14 mg/kg): 1.7 ^*
- Body temperature ([4]; 14 mg/kg): 35.23±0.40 ºC
- Activity of DAAO in brain homogenate [5]: significantly inhibit
- Sugar preference values vs depression group [6]: significantly higher
- D-serine in DAAO system (%) [1]: 32%
- Immobility time in tail suspension test ([7]; 14 mg/kg for 7 days): 99.5 ± 10.1 s
- Where the metabolite was detected in mice [8]: detected in plasma, feces and brain
- Rate of out-circle ([9]; 14 mg/kg): 70.0 ^* %

Compound: CNCCC(Oc1ccc(C(F)(F)F)cc1)c1ccccc1 (stereo not shown) [fluoxetine, reference compound]
- Mean score of ptosis ([3]; 10 mg/kg): 1.4 ^*
- Body temperature ([4]; 10 mg/kg): 35.31±0.26 ºC
- Immobility time in tail suspension test ([7]; 10 mg/kg for 7 days): 76.0 ± 17.8 s
- Rate of out-circle ([9]; 10 mg/kg): 60.0%

Compound: dihydroxylalbiflorin [M2]
- Where the metabolite was detected in mice [8]: only detected in the feces

Compound: glucuronic acid-conjugated albiflorin [M3]
- Where the metabolite was detected in mice [8]: only detected in the feces

Compound: hydroxylalbiflorin [M1]
- Where the metabolite was detected in mice [8]: only detected in the feces
